Results collected from several papers.
Target: Serine/threonine-protein kinase WNK2 (WNK2, Homo sapiens, UniProt Q9Y3S1)

With `C=CC(=O)N1CCC(C(=O)NCC(=O)N2CCN(c3nc(-c4cnc(N)nc4C(F)F)nc(N4CCOCC4)n3)CC2)CC1` the remaining binding was 92% (binding; competition with immobilised ligand; 1 µM).
With `CC1=C(C#N)[C@@H](c2ccc3[nH]nc(C)c3c2)C(C#N)=C(c2ccc(Cl)cc2)N1` the remaining binding was 100% (cell-free assay; competition with immobilised ligand; 1 µM).
`N[C@@H]1CCN(c2nccc(-c3cnn4ncccc34)n2)C1` gave a remaining binding of 95% (binding; 1 µM).
`Cc1cnc(Nc2ccc(C(=O)N3CCC(N4CCCC4)CC3)cc2)nc1-c1cc2ccccc2s1` has a remaining binding of 69% (binding; competition with immobilised ligand; 1 µM).
The remaining binding of `c1cncc(-c2cccc(Nc3nccc(NC4CCCCC4)n3)c2)c1` is reported as 100% (binding; competition with immobilised ligand; 10 µM).
`CCC(=N\O)/C(C)=C/c1ccc(F)cc1` gave a remaining binding of 80% (cell-free assay; competition with immobilised ligand; 1 µM).
`O=C(NCCCN1CCOCC1)c1ccc(Nc2nccc(-c3cc4ccccc4s3)n2)cc1` gave a remaining binding of 60% (binding; competition with immobilised ligand; 1 µM).
The remaining binding of `O=C(NCC1CCOCC1)c1n[nH]cc1NC(=O)c1c(F)cccc1F` is reported as 81% (binding; competition with immobilised ligand; 1 µM).
`CC1CCCN1c1nccc(-c2cnn3ncccc23)n1` (stereo not drawn) gave a remaining binding of 100% (binding; 1 µM).
The remaining binding of `CNC(=O)[C@@H]1CC[C@@H](n2c(-c3ccc4cnccc4c3)nc3ccc(C(=O)NCc4cccc(C(N)=O)c4)cc32)C1` is reported as 100% (binding; competition with immobilised ligand; 1 µM).
With `CCS(=O)(=O)c1cc2cc(C[C@@](O)(CC(C)(C)c3ccc(F)cc3C(N)=O)C(F)(F)F)[nH]c2cn1` the remaining binding was 46% (cell-free assay; competition with immobilised ligand; 1 µM).
With `Cc1cnn2ncc(-c3ccnc(N(C)C)n3)c2c1` the remaining binding was 100% (binding; 1 µM).
`FC(F)(F)Oc1cccc(-c2cnc3ccc(-c4ccncc4)nn23)c1` gave a remaining binding of 86% (binding; competition with immobilised ligand; 5 µM).
With `O=C(c1ccc(Nc2ncc(Cl)c(-c3ccc(Cl)s3)n2)cc1)N1CCC(N2CCCC2)CC1` the remaining binding was 88% (binding; competition with immobilised ligand; 1 µM).
With `CCc1ccccc1C(=O)Nc1n[nH]c2c(C)c(F)c(C3C(C#N)=C(C)N(C)C(C)=C3C#N)cc12` the remaining binding was 100% (cell-free assay; competition with immobilised ligand; 1 µM).
`F[C@@H]1CCN(c2nccc(-c3cnn4ncccc34)n2)C1` gave a remaining binding of 100% (binding; 1 µM).
`Nc1ncc2c(n1)-c1c([nH]c3ccc(C#CC4CC4)cc13)CCCC2` gave a remaining binding of 100% (binding; competition with immobilised ligand; 1 µM).
`COc1ccc2c(c1)O[C@@H](c1ccc(OC)c(OC)c1)C[C@H]2NC(=O)C1(c2ccc3c(c2)OC(F)(F)O3)CC1` gave a remaining binding of 84% (cell-free assay; competition with immobilised ligand; 1 µM).
The remaining binding of `c1cnn2ncc(-c3ccnc(N4CCC45COC5)n3)c2c1` is reported as 78% (binding; 1 µM).
With `Cc1nc(Cc2cccc(C(F)(F)F)c2)sc1-c1ccc(C(N)=O)nc1` the remaining binding was 100% (cell-free assay; competition with immobilised ligand; 1 µM).
The remaining binding of `C[C@@H]1CCN(c2nccc(-c3cnn4ncccc34)n2)C1` is reported as 100% (binding; 1 µM).
